The term ED50 denotes the dose that gives a 50% effect, or the effect in half of the subjects.

For series [1], the system named is Mus musculus. The experiment in a line: Anticonvulsant activity in CF1 albino mouse assessed as protection against scMet-induced seizures at 300 mg/kg, ip after 0.5 hrs. The class given is functional, organism-based. Details: dose 300 mg/kg. The method in brief:
(§1)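 Adult male CF no. 1 albino mice (18-25 g) dosed intraperitoneally with compound suspended in 0.5% methylcellulose (0.01 mL/g). Convulsant challenge given subcutaneously as a 0.85% pentylenetetrazol solution in 0.9% saline. Read-out is animals protected over animals tested, with neurotoxicity scored in parallel.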

Series [2] relates to Mus musculus. The experiment in a line: Neurotoxicity in CF1 albino mouse at 300 mg/kg, ip after 0.5 hrs. It is filed as toxicity, organism-based. Details: dose 300 mg/kg, route intraperitoneal. Particulars: in vivo. Summed up: (§2)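 Male CF no. 1 albino mice (18-25 g) received a single ip dose as a suspension in 0.5% methylcellulose. The read-out was the number of animals showing neurotoxicity (minimal motor impairment) over the number tested.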

Series [3] concerns Rattus norvegicus. As to the kind of experiment: Anticonvulsant activity in albino Sprague-Dawley rat assessed as protection against maximal electroshock-induced seizures at 50 mg/kg, po after 15 mins. The class given is functional. The method in brief:
(§3)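 Adult male Sprague-Dawley albino rats (100-150 g) dosed orally with compound suspended in 0.5% methylcellulose (0.04 mL per 10 g). Maximal electroshock challenge at the stated time. Protection is scored in 25% steps as the fraction of animals protected, with neurotoxicity recorded in parallel.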
Background: Protection in the maximal electroshock model is a classic sign of anticonvulsant action.

In series [4] the test system is Rattus norvegicus. As to the kind of experiment: Anticonvulsant activity in albino Sprague-Dawley rat assessed as protection against maximal electroshock-induced seizures at 50 mg/kg, po after 30 mins. The class given is functional. Summed up:
as §3

Series [5] has as its system Rattus norvegicus. The experiment in a line: Anticonvulsant activity in albino Sprague-Dawley rat assessed as protection against scMet-induced seizures at 50 mg/kg, po after 30 mins. It is filed as functional. Summed up:
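Male Sprague-Dawley albino rats (100-150 g) were given the compound orally as a suspension in 0.5% methylcellulose. Seizures were induced by subcutaneous pentylenetetrazol, dissolved in 0.9% saline as a 2.82% solution. The read-out was animals protected over animals tested.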

Series [6] has as its system Mus musculus. The experiment in a line: Anticonvulsant activity in ip dosed CF1 albino mouse assessed as protection against maximal electroshock-induced seizures. The class given is functional. Summed up:
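Male CF no. 1 albino mice (18-25 g) were dosed ip in 0.5% methylcellulose and tested by maximal electroshock. Doses were varied to give 3-4 points between 0% and 100% protection. ED50 with 95% confidence interval came from probit analysis.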

For series [7], the species on record is Mus musculus. The experiment in a line: Protective index, ratio of TD50 for CF1 albino mouse to ED50 for scMet-induced CF1 albino seizure mouse model. It is filed as functional. The method in brief:
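Ratio of TD50 to ED50 (MES or scMet) in male CF no. 1 mice (18-25 g) given ip doses in 0.5% methylcellulose. TD50 comes from minimal motor impairment: the dose was varied until four points lay between no impairment and all animals impaired. Both TD50 and ED50 were derived by probit analysis with 95% confidence intervals.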

The test system of series [8] is Mus musculus. The experiment in a line: Anticonvulsant activity in CF1 albino mouse assessed as protection against maximal electroshock-induced seizures at 60 mg/kg, ip. It is filed as functional, organism-based. Details: dose 60 mg/kg. The method in brief:
(§4)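 Adult male CF no. 1 albino mice (18-25 g). Test compound suspended in 0.5% methylcellulose and given intraperitoneally at 0.01 mL/g body weight. Maximal electroshock challenge at the stated time. Read-out is the number of animals protected over the number tested; neurotoxicity is scored in parallel.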

In series [9] the test system is Mus musculus. As to the kind of experiment: Anticonvulsant activity in CF1 albino mouse assessed as protection against scMet-induced seizures at 100 mg/kg, ip. It is filed as functional, organism-based. Details: dose 100 mg/kg. Summed up: as §1
Series [10] deals with Mus musculus. As to the kind of experiment: Neurotoxicity in CF1 albino mouse assessed as minimal motor impairment at 150 mg/kg, ip. Details: dose 150 mg/kg, route intraperitoneal. The class given is toxicity, organism-based. Particulars: in vivo. Summed up:
as §2

For series [11], the system named is Mus musculus. The experiment in a line: Anticonvulsant activity in ip dosed CF1 albino mouse assessed as protection against 44 mA-current-induced seizure by 6Hz psychomotor seizure test. It is filed as functional. The method in brief:
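In the 6 Hz psychomotor seizure test, male CF no. 1 albino mice (18-25 g) received the compound ip in 0.5% methylcellulose. Stimulation was at 32 or 44 mA. Doses were varied to give 3-4 points between 0% and 100% protection, and ED50 with 95% confidence interval came from probit analysis.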

The test system of series [12] is Rattus norvegicus. As to the kind of experiment: Anticonvulsant activity in albino Sprague-Dawley rat assessed as protection against scMet-induced seizures at 2 mg/kg, po. The arrangement: dose 2 mg/kg. The class given is functional, organism-based. Summed up:
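Oral dosing of male Sprague-Dawley rats (100-150 g) with compound in 0.5% methylcellulose. Convulsant challenge given subcutaneously as a 2.82% pentylenetetrazol solution in 0.9% saline. Groups of about 8 rats per dose. For quantitation, doses spanning 0% to 100% protection were fitted by probit analysis to give ED50 with 95% confidence interval.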

Series [13] deals with Rattus norvegicus. As to the kind of experiment: Anticonvulsant activity in ip dosed albino Sprague-Dawley rat assessed as protection against pilocarpine-induced status epilepticus. The class given is functional. The method in brief:
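Rat pilocarpine-induced status model: drug was given either at the first stage III seizure (time 0) or 30 min after status induction, […]. Seizure severity was scored on the Racine scale as protection or no protection. Time 0 used 12, 25, 50 and 100 mg/kg with 8 rats per dose. The 30 min arm used 50, 75 and 100 mg/kg with 7, 6 and 7 rats. ED50 was calculated.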

Series [14] has as its system Rattus norvegicus. As to the kind of experiment: Anticonvulsant activity in albino Sprague-Dawley rat assessed as protection against pilocarpine-induced status epilepticus dosed ip after 30 mins of pilocarpine induction. It is filed as functional. Particulars: 0.5 h. Summed up: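 Rat pilocarpine status epilepticus model. Compound is given 30 min after pilocarpine status induction, or after the first stage III seizure. Seizure severity is rated on the Racine scale and scored as protection or no protection. Doses of 50, 75 and 100 mg/kg were used, with 7, 6 and 7 rats respectively. ED50 was derived by probit analysis.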

In series [15] the test system is Mus musculus. As to the kind of experiment: Teratogenic effect in SWV mouse assessed as number of litters at 671 mg/kg, ip administered on morning of day 8 of gestation. It is filed as toxicity, organism-based. Details: dose 671 mg/kg, route intraperitoneal. Particulars: in vivo. The method in brief:
(§5)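 Inbred SWV mouse strain highly susceptible to VPA-induced neural tube defects. Each dam received a single ip injection on gestation day 8.5, dosed within 1.8-4.2 mmol/kg, against a control of 25% aqueous Cremophor EL. Groups were compared with the control, and with the matched VPA sodium-salt dose, by Fisher's exact test (p < 0.05).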

Series [16] has as its system Mus musculus. As to the kind of experiment: Teratogenic effect in SWV mouse assessed as number of implants at 671 mg/kg, ip administered on morning of day 8 of gestation. It is filed as toxicity, organism-based. The arrangement: dose 671 mg/kg, route intraperitoneal. The settings on record: in vivo. Summed up: as §5
The test system of series [17] is Mus musculus. As to the kind of experiment: Teratogenic effect in SWV mouse assessed as resorptions at 336 mg/kg, ip administered on morning of day 8 of gestation. It is filed as toxicity, organism-based. Particulars: in vivo. Details: dose 336 mg/kg, route intraperitoneal. Summed up:
as §5

Series [18] deals with Mus musculus. The experiment in a line: Teratogenic effect in SWV mouse assessed as live fetuses at 671 mg/kg, ip administered on morning of day 8 of gestation. It is filed as toxicity, organism-based. The arrangement: dose 671 mg/kg, route intraperitoneal. Particulars: in vivo. Summed up:
as §5

In series [19] the test system is Mus musculus. As to the kind of experiment: Teratogenic effect in SWV mouse assessed as live fetuses at 336 mg/kg, ip administered on morning of day 8 of gestation. The class given is toxicity, organism-based. The arrangement: dose 336 mg/kg, route intraperitoneal. The settings on record: in vivo.
For series [20], the system named is Mus musculus. As to the kind of experiment: Teratogenic effect in SWV mouse assessed as number of dead fetuses at 502 mg/kg, ip administered on morning of day 8 of gestation. It is filed as toxicity, organism-based. The arrangement: dose 502 mg/kg, route intraperitoneal. Particulars: in vivo. The method in brief:
as §5

Series [21] has as its system Mus musculus. As to the kind of experiment: Teratogenic effect in SWV mouse assessed as number of dead fetuses at 336 mg/kg, ip administered on morning of day 8 of gestation. It is filed as toxicity, organism-based. Details: dose 336 mg/kg, route intraperitoneal. Particulars: in vivo. Summed up:
as §5

The subject of series [22] is Mus musculus. As to the kind of experiment: Teratogenic effect in VPA-induced SWV mouse assessed as number of fetuses with neural tube deffects at 502 mg/kg, ip administered on morning of day 8 of gestation. The class given is toxicity, organism-based. The arrangement: dose 502 mg/kg, route intraperitoneal. Particulars: in vivo. The method in brief:
as §5

Series [23] deals with Mus musculus. The experiment in a line: Anticonvulsant activity in CF1 albino mouse assessed as protection against maximal electroshock-induced seizures at 300 mg/kg, ip after 0.5 hrs. Details: dose 300 mg/kg. It is filed as functional, organism-based. The method in brief: as §4
For series [24], the system named is Mus musculus. As to the kind of experiment: Anticonvulsant activity in CF1 albino mouse assessed as protection against maximal electroshock-induced seizures at 150 mg/kg, ip after 0.5 hrs. The class given is functional, organism-based. The arrangement: dose 150 mg/kg. The method in brief:
as §4

Calls of active or inactive are those of the source. No cut-off for these calls is given here.

Take `CC1(C)C(C)(C)C1(F)C(N)=O`: the Activity entry is “Toxic” in series [1]; “Toxic” in [2]; 75% in series [5]; “Toxic” in [10]; 4 in series [15]; 55 in [16]. Also, the Activity in series [17] was found to be 9.8%; in [18], 21.8%; in series [19] it was 90.2%; in [20], 0; in series [21], 0; in [22] it was 0. Moreover, the Activity entry in series [23] was “Toxic”. Further, the outcome in series [3], in series [4], in [8], in series [12] and in [24] was inactive. The ED50 in [6] is over 200 mg/kg; in series [11], 59 mg/kg; in series [13] it was 23 mg/kg; in [14] it was 80 mg/kg. The PI in [7] was 3.2. In [9], the result was Active.
